TPT1 inh: C. albicans TPT1 enzyme inhibition | inhibition, % at 5 µM | AID 1962 | recombinant caTPT1, FP RNA substrate dephosphorylation | 0.81% of 300,000 active;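 active means inhibition above the mean of all tested compounds plus 3 SD, set per screening campaign, cut at about 24% in these data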;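 further: plate controls were DMSO alone for no effect and ferristatin control at 100 nM for full effect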
Neddyl block: inhibitors of human cullin neddylation. TR-FRET cullin neddylation, biochemical. 0.58% of 360,000 active. P61081+Q13564. AID 651699. inhibition, % at 25 µM; in the data active means inhibition above about 36%
HNF4A DNA FP: change in binding of human HNF4 alpha to DNA. P41235. HNF4a-FITC DNA binding, fluorescence polarization, 1 h. activity change, % at 10 µM. 0.3% of 360,000 active. AID 1224865; in the data active means activity change above about 30%, passing the limit was not always enough
Rpn11 block: inhibitors of human proteasome Rpn11; O00487; human 26S proteasome, Ub4-pepOG fluorescence polarization; 20S core pre-blocked with epoxomicin; inhibition, % at 20 µM; 0.59% of 360,000 active; AID 588493;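 active means inhibition at 20 µM, scaled to each plate's controls, above about 33%, limit read from the data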
Target sequence (O00487 whole entry, looked up): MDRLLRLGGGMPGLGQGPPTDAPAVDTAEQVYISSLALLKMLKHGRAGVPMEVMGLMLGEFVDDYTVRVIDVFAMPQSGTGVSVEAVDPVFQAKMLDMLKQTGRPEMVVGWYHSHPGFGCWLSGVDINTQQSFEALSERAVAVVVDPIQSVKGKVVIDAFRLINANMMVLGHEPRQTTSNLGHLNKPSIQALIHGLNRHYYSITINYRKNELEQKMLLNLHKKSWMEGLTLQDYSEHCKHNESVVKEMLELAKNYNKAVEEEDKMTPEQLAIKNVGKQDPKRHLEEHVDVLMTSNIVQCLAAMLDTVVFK
Rin1-Abl PPI inh: blocks binding of human Rin1 to Abl; TR-FRET Rin1/Abl binding, biochemical; AID 588664; P00519+Q13671; inhibition, % at 7.35 µM; 0.4% of 360,000 active; in the data active means inhibition above about 5%, passing the limit was not always enough
CSN deneddyl inh: CSN deneddylation inhibition; Q92905; Purified CSN, SCF-Nedd8-OG deneddylation, fluorescence polarization; inhibition, % at 12.5 µM; 0.38% of 360,000 active;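 active means pattern-corrected inhibition above about 35%, with an unprinted fluorescence ratio check between 0.5 and 1.5, limit read from the data, passing the limit was not always enough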;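 further: 0% = enzyme with substrate and 100% = substrate without enzyme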
Target sequence (Q92905 whole entry, looked up, one chain of several): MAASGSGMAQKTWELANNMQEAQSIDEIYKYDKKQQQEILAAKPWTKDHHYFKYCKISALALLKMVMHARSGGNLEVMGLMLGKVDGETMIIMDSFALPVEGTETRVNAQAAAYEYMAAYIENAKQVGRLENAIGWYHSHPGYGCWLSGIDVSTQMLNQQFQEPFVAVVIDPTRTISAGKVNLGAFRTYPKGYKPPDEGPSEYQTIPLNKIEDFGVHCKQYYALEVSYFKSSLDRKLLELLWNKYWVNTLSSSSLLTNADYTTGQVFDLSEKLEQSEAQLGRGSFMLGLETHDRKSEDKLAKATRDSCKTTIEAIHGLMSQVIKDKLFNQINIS
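Test system: purified human Csn5 enzyme expressed in HEK293T cells. Amount: 0.24 nM enzyme. Reagent: SCFSkp2-Nedd8OG substrate at 10 nM final. Schedule: 90 min incubation of compound, enzyme and substrate at room temperature. Detection: fluorescence polarization. Read-out: % inhibition of substrate cleavage by Csn5.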
Rpn11 inh conf: confirmation of human proteasome Rpn11 inhibitors | shares compounds with Rpn11 block | purified human 26S proteasome, Ub4-pepOG fluorescence polarization; proteasome pretreated with epoxomicin | inhibition, % at 20 µM | 29% of 1,900 active | AID 602318
MMP-2 counter: MMP-2 (human) inhibition counter-screen | 4% of 1,900 active | recombinant MMP-2, FRET peptide cleavage fluorescence | inhibition, % at 20 µM | shares compounds with Rpn11 block;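 further: human MMP-2 activated beforehand with APMA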
Thrombin FP: thrombin (bovine) inhibition counter-screen; shares compounds with Rpn11 block; bovine thrombin cleavage of Ub4-pepOG, fluorescence polarization; inhibition, % at 20 µM; 13% of 1,900 active;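 active means mean inhibition at least 40% at 20 µM, or signal 3 deviations below plate average, so some actives read negative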;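 further: plate controls were thrombin with DMSO for no effect and buffer wells lacking thrombin for full effect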
* marks the source's active call; other numbers are inactive results; nt = not tested or not shown; + = active, no number. A selection: hits, their analogues and other compounds. The true share with any hit is near 2.4%. Unless noted, no stated cut-off is given here; in the data, active means inhibition above about 40%; inactive means the rest.

SMILES	TPT1 inh	Neddyl block	HNF4A DNA FP	Rpn11 block	Rin1-Abl PPI inh	CSN deneddyl inh	Rpn11 inh conf	MMP-2 counter	Thrombin FP
COc1ccc(OC)c(/C=C/c2nc3ccccc3[nH]c2=O)c1	4	nt	-1	nt	0	19	nt	nt	nt
Cc1cccc(C)c1NC(=O)C(c1ccc(C(F)(F)F)cc1)n1c(=O)c(-c2ccccc2)nc2ccccc21 (stereo not drawn)	nt	30	0	nt	nt	0	nt	nt	nt
O=C(c1ccc(NS(=O)(=O)/C=C/c2ccccc2)cc1)N1CCCCC1	-4	4	4	-2	1	-1	nt	nt	nt
NC(=O)N/N=C/c1ccc(-c2ccc([N+](=O)[O-])cc2)o1	13	-52	9	5	-5	-1	nt	nt	nt
CCOC(=O)c1[nH]c2ccc(C)cc2c1NC(=O)CN1CCCCC1	-5	36	0	0	-1	-6	nt	nt	nt
Cc1cc(=O)n2[nH]c(-c3ccsc3-n3c(C)ccc3C)cc2n1	15	11	-10	39*	3	42	-7	-6	12
FC(F)(F)c1ccc2c(c1)n(Cc1ccccc1)c1[n+]2CCCCC1	9	1	11	54*	-4	7	-11	3	-21
CCCC/C(O)=C/c1nc2ccccc2[nH]c1=O	2	-1	-3	5	-4	3	nt	nt	nt
S=c1[nH]nc(-c2cc(-c3ccccc3)n[nH]2)n1/N=C/c1cccc(Cl)c1	2	90*	-22	177*	0	70	157*	19	81*
CCOc1cccc2sc(NC(=O)c3ccc(Br)s3)nc12	-1	-3	2	54*	-3	7	-1	8	-4
Cn1cc([C@@H]2C[C@H]3CN(Cc4cccc(Cl)c4)C(=O)[C@]34CCCN24)c2ccccc21	22	-6	25	55*	2	13	53*	-26	65*
O=C(c1ccc(Cl)c(S(=O)(=O)N2CCCC2)c1)N1CCN(c2ncccn2)CC1	6	1	-3	0	-2	-4	nt	nt	nt
CC1(C(=O)NS(=O)(=O)c2ccc(Cl)s2)CCN1C(=O)Cc1ccc(-c2ccccc2)cc1 (stereo not drawn)	nt	-10	4	-3	0	4	nt	nt	nt
Cc1c(C)n(CC(O)CN2C(=O)c3ccccc3S2(=O)=O)c2ccccc12 (stereo not drawn)	3	5	-1	-8	-3	1	nt	nt	nt
O=C(CN1C(=O)/C(=C/c2ccc(F)cc2)SC1=S)N1CCN(CCc2ccccn2)CC1	20	-28	3	42*	-8	12	32	23	37
CCN(CC)CCCNC(=O)c1nn(-c2ccc(OC)cc2OC)c(=O)c2ccccc12	-2	-3	20	48*	0	2	11	4	15
Cc1ccc([N+](=O)[O-])cc1CN1CCN(c2ncc(Cc3ccccc3)cn2)CC1	nt	-5	3	nt	nt	3	nt	nt	nt
C/C(=C\C(=S)Nc1ccccc1)Nc1ccc2ccccc2c1	7	5	5	18	0	5	nt	nt	nt
O=[N+]([O-])c1ccc(NN=Cc2cccc3ccccc23)cc1	nt	-16	27	51*	2	8	14	-12	6
Cc1ccc(Cc2c(-c3cccc(Br)c3)nc3ccc(Cl)cn23)cc1	nt	-22	12	42*	-1	6	15	24	-1
CSc1nc(-c2ccco2)cc(C(F)(F)F)c1C#N	0	29	21	134*	-3	-1	-2	-29	5
O=C(NNC1=Nc2cccc3cccc1c23)c1ccccc1Br	-1	15	3	53*	-2	-1	1	-21	4
C[C@@H](NC(=O)C1(c2ccccc2)CCN(C(=O)OC(C)(C)C)CC1)C(=O)N[C@@H](C(=O)O)c1ccccc1	0	6	3	-6	-2	4	nt	nt	nt
O=C(O)CN1C(=O)/C(=C/c2ccc(N3CCCCC3)o2)SC1=S	9	-2	-9	38	1	8	nt	nt	nt
C/C(=N\Nc1ccc(C#N)cc1[N+](=O)[O-])c1ccc(C)o1	-3	-4	-50	64*	2	0	-9	-26	-16
SMILES	TPT1 inh	Neddyl block	HNF4A DNA FP	Rpn11 block	Rin1-Abl PPI inh	CSN deneddyl inh	Rpn11 inh conf	MMP-2 counter	Thrombin FP
O=C(Nc1cccc2nsnc12)c1ccc(-c2ccc(Br)cc2)o1	13	nt	19	53*	-3	21	12	-21	-5
COc1ccc(Cl)cc1NC(=O)CCCNC(=O)c1ccc(Cl)cc1	-5	-7	8	137*	4	4	7	-1	3
O=C(O)/C=C/c1ccc2ccccc2n1	1	-12	-1	-2	3	-2	nt	nt	nt
O=C(Nc1ccc2oc(-c3ccc(Cl)c(Cl)c3)nc2c1)c1ncn[nH]1	-4	32	-13	49*	-1	7	-11	-41	-4
COc1ccc(C(CNC(=O)C(=O)NC2CCCC2)N2CCN(C)CC2)cc1 (stereo not drawn)	0	7	0	1	-2	-1	nt	nt	nt
N#CCCn1c(-c2nonc2NC(=O)c2ccccc2Cl)nc2ccccc21	0	13	5	14	3	0	nt	nt	nt
CCOC(=O)Cn1c(=NC(=O)c2nc3ccccc3s2)sc2cc(S(N)(=O)=O)ccc21	-1	1	-1	41*	-2	2	7	-16	-5
COc1ccc(C=C2SC(=S)N(CCCC(=O)Nc3ccc(C(=O)O)c(O)c3)C2=O)cc1OC	nt	-32	23	45*	-4	9	97*	-30	79*
N#Cc1c(NC(=S)NC(=O)c2ccccc2)sc2c1CCC2	3	-20	20	11	-1	1	nt	nt	nt
CC1CCCN(S(=O)(=O)c2ccc(Br)s2)C1 (stereo not drawn)	6	-6	17	46*	-2	-5	8	-34	6
COC(=O)c1ccc(N2CC3CNC(=O)C2(C(=O)OC)N3C)cc1 (stereo not drawn)	nt	-14	-2	-7	0	-3	nt	nt	nt
C=CCn1nc([N+](=O)[O-])nc1Sc1cccc2cccnc12	3	-26	-5	67*	-3	-14	28	3	-15
COc1ccc(C(=O)NNC(=O)CSc2nnc(-c3cccnc3)o2)cc1	0	10	-2	-10	6	-1	nt	nt	nt
CSc1ccc(NC(=O)CSc2nc3[nH]c(=O)cc(O)c3s2)cc1	nt	8	-22	40*	5	8	42*	31	18
